Assay [1] addresses T1, Cholesteryl ester transfer protein (Homo sapiens, UniProt P11597).
T1 sequence (P11597 whole entry): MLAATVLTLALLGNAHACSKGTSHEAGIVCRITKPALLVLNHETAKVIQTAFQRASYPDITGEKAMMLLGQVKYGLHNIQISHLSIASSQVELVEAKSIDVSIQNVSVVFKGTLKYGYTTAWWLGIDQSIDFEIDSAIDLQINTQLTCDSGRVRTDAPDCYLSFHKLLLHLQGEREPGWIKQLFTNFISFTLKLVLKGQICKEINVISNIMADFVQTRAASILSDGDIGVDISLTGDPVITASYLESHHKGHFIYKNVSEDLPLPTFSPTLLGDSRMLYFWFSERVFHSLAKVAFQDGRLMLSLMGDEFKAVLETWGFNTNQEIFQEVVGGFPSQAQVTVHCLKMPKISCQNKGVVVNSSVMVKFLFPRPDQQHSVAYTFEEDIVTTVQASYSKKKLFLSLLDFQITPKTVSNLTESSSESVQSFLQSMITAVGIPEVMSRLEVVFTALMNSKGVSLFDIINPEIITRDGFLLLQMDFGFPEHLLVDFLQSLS
In words: In vitro concentration required to inhibit 50% of cholesteryl ester transfer protein mediated cholesteryl ester transfer from HDL to VLDL and LDL in human plasma. The format is cell-free. In outline: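 Compound dissolved in 1:1 N-methyl-2-pyrrolidinone/PEG 400 and added to human plasma, with organic solvent at 2% final. Plasma then incubated with [3H]CE-labelled HDL at 37 °C for 4 h. ApoB lipoproteins precipitated with dextran sulfate (0.075% final) and MgCl2 (37.5 mM final). Transfer taken as the loss of supernatant HDL radioactivity. IC50 estimated from five-dose response curves.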

For assay [2], the system named is Oryctolagus cuniculus. The experiment in a line: In vivo percent inhibition of cholesteryl ester transfer protein was measured 3h after oral administration of 30 mg/kg JW rabbits plasma. The format is functional. In short, it runs like this: (§1)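 Male JW rabbits, 11-15 weeks old, dosed orally; plasma taken 3 h post-dose and spun at 11000g for 5 min at 4 °C. Plasma (1.8 µL) diluted to 600 µL in Tris-buffered saline pH 7.4 with 0.1 mg/mL BSA. Incubated 15 h at 37 °C with [3H]CE-HDL and VLDL/LDL, then VLDL/LDL precipitated with dextran sulfate/MgCl2 and supernatant counted. Inhibition expressed relative to vehicle-dosed rabbits.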

For assay [3], the target named is T2, Cholesteryl ester transfer protein (Homo sapiens) (UniProt P11597).
T2 sequence (whole entry): T1 sequence (P11597 whole entry)
In words: Percent inhibition of cholesteryl ester transfer protein in human plasma at 5 uM. The format is cell-free.

In assay [4] the target is T2, Cholesteryl ester transfer protein (Homo sapiens). The experiment in a line: Percent inhibition of cholesteryl ester transfer protein in human plasma at 9 uM. The class given is cell-free.
Assay [5] relates to Oryctolagus cuniculus. The experiment in a line: In vivo percent inhibition of cholesteryl ester transfer protein was measured 3h after oral administration of 10 mg/kg JW rabbits plasma. The class given is functional. In outline:
as §1

The subject of assay [6] is Oryctolagus cuniculus. In words: In vivo percent elevation evaluated from the plasma HDL levels in JW rabbits by oral administration of 100 mg/kg once a day for 3 days. The class given is functional. In outline:
(§2)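 Male JW rabbits, 11-15 weeks old, N = 5, dosed orally once daily for 3 days. ApoB lipoproteins in plasma precipitated with 13% PEG 6000, and HDL cholesterol measured by enzymatic assay. Elevation expressed relative to vehicle-dosed rabbits.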

In assay [7] the test system is Oryctolagus cuniculus. The experiment in a line: In vivo percent elevation evaluated from the plasma HDL levels in JW rabbits by oral administration of 30 mg/kg once a day for 3 days. The format is functional. In short, it runs like this: as §2

A value given as a limit tells only on which side of the number the result lay.

As usually defined, the IC50 is the concentration needed to halve the response being measured. High values mean weaker potency in that assay, low ones greater potency in that assay. In general, inhibition in vivo refers to the share of the control response that was lost under treatment. Read a high inhibition in vivo as a strong effect. A word on the inhibition: it is the change of the read-out against control, counted positive when it falls.

In assay [1], `CCCCCCCC1(C(=O)Nc2ccccc2S)CCCCC1` returned an IC50 of 7 µM. `CCC(CC)CC1(C(=O)Nc2ccccc2SC(C)=O)CCCCC1`: the inhibition in vivo at 30 mg/kg with Oryctolagus cuniculus [2] turned out to be 40%. Consider `CCC(CC)CC1(C(=O)Nc2ccccc2S)CCCCC1`, for which, in assay [3], the inhibition came to 50%. The compound further gave an IC50 in assay [1] of 5 µM. Take `CCCCC1(C(=O)Nc2ccccc2S)CCCCC1`: in assay [1], the half-inhibitory concentration (IC50) is 9 µM. The same measure, in the same setting: next, `CCC(=O)Nc1ccccc1SSc1ccccc1NC(=O)CC`: 180 µM; `CC(C)CCCC1(C(=O)Nc2ccccc2S)CCCCC1`: 6 µM. The same measure, in the same setting: next, `CCCCCCC1(C(=O)Nc2ccccc2S)CCCCC1`: 6 µM; `CC(=O)Nc1ccccc1SSc1ccccc1NC(C)=O`: 500 µM; `CC(C)(C)NC(=O)c1ccccc1SSc1ccccc1C(=O)NC(C)(C)C`: greater than 500 µM. As for `CC1(C(=O)Nc2ccccc2OC(=O)Cc2ccccc2)CCCCC1`, the IC50 in assay [1] was greater than 300 µM. Turning to `CCC(CC)CC1(C(=O)Nc2ccccc2SC(=O)C(C)(C)C)CCCCC1`, in the assay on Oryctolagus cuniculus [2], testing at 30 mg/kg gave an inhibition in vivo of 32%.

`CCC(CC)CC1(C(=O)Nc2ccccc2SC)CCCCC1`: the IC50 in assay [1] was greater than 300 µM. For `CC(C)(C)C(=O)Nc1ccc(SSc2ccc(NC(=O)C(C)(C)C)cc2)cc1`, the IC50 in assay [1] is greater than 500 µM. The same measure, in the same setting: under `CC(C)(C)C(=O)Nc1cccc(SSc2cccc(NC(=O)C(C)(C)C)c2)c1` stands greater than 500 µM. As for `CCCCCC1(C(=O)Nc2ccccc2S)CCCCC1`, the IC50 in assay [1] was 7 µM. The compound `CCCCCCCC(=O)Nc1ccccc1SSc1ccccc1NC(=O)CCCCCCC` gave an IC50 in assay [1] of 21 µM. Same read-out and setting: next, `CC(C)(C)C(=O)Nc1ccccc1SSc1ccccc1NC(=O)C(C)(C)C`: 13 µM. In assay [4], `CCC(CC)CC1(C(=O)Nc2ccccc2SC(=O)C(C)C)CCCCC1` [DALCETRAPIB] gave an inhibition of 50%. The same compound gave an IC50 in assay [1] of 6 µM. Further, the inhibition in vivo at 10 mg/kg in the assay with Oryctolagus cuniculus [5] stood at 35%. In the assay with Oryctolagus cuniculus [2], this compound showed an inhibition in vivo at 30 mg/kg of 95%. The Elevation in the assay with Oryctolagus cuniculus [6] amounted to 54%; with Oryctolagus cuniculus [7] it was 27%.

The compound `CN(C(=O)C(C)(C)C)c1ccccc1SSc1ccccc1N(C)C(=O)C(C)(C)C` gave an IC50 in assay [1] greater than 300 µM.

Take `CC1(C(=O)Nc2ccccc2SSc2ccccc2NC(=O)C2(C)CCCCC2)CCCCC1`: the IC50 in assay [1] came to 8 µM.

The record behind these values is ChEMBL document CHEMBL1133653, “bis(2-(Acylamino)phenyl) disulfides, 2-(acylamino)benzenethiols, and S-(2-(acylamino)phenyl) alkanethioates as novel inhibitors of cholesteryl ester transfer protein” (J Med Chem, 2000).
